{"source": "paper PMC3981972", "about": "(Molecular cancer therapeutics, 2014)", "key": {"[1]": {"test_system": "tumor blood vessels of HT-1080 xenografts", "conditions": "previous observations; cited from earlier work"}, "HT1080 cells": {"test_system": "HT1080 cells", "experiment": "Live cell imaging of subcellular uptake and wash-out kinetics", "format": "cell-based", "procedure,_shortened": "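HT1080 cells grown in DMEM with non-essential amino acids, 10% FBS and 1% penicillin-streptomycin, then imaged live in glass coverslip-bottom dishes on an inverted deconvolution microscope (40x objective, 37°C, 5% CO2). Prewarmed fluorescent probe was added to 1 μM, with images every second. Cells were then washed twice into drug-free medium. Nuclear and nucleolar regions of interest were fitted to uptake and clearance curves.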"}, "[2]": {"experiment": "Mouse plasma clearance of fluorescent probes after intravenous injection", "format": "in vivo", "conditions": "75 nmol i.v., biexponential fit", "procedure,_shortened": "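Nude mice (6–8 weeks) with HT-1080 tumours in dorsal skin window chambers, under 1–2% isoflurane. Vessels labelled with Angiosense-750 or Pacific Blue–dextran. 75 nmol probe in 1:1 dimethylacetamide:solutol plus PBS, sonicated, given by tail-vein catheter during time-lapse intravital imaging (scans every 10 s). Plasma signal taken from intravascular regions of interest and fitted to biexponential decay.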"}, "[3]": {"experiment": "Plasma protein binding by rapid equilibrium dialysis", "format": "in vitro ADME", "conditions": "10 μM in mouse serum, 37°C, 4 hours", "procedure,_shortened": "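Probe equilibrated in mouse serum against PBS on a shaker. Both compartments then adjusted with plasma or PBS to a 50:50 PBS:plasma final matrix to even out fluorescence effects. Fluorescence read on a plate reader to give the bound fraction.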"}}}
{"smiles": "Cc1cc(C)n2c1C=C1C=CC(CCC(=O)N3CCN(C(=O)c4cc(Cc5n[nH]c(=O)c6ccccc56)ccc4F)CC3)=[N+]1[B-]2(F)F", "note": "[olaparib-BODIPY FL]", "values": [{"measurement": "Vascular permeability in tumor vessels versus mouse ear vessels", "setting": "[1]", "result": "the same in tumor vessels and mouse ear vessels"}, {"measurement": "Washing time to remove non-specific ER staining", "setting": "HT1080 cells; HT1080 cells after 1 μM incubation, washed with fresh media", "result": "Within five minutes"}, {"measurement": "Cellular uptake half-life", "setting": "HT1080 cells; HT1080 cells, 1 μM", "result": 1.18, "unit": "min"}, {"measurement": "Mouse plasma clearance t1/2,alpha", "setting": "[2]", "result": 5.16, "unit": "min"}, {"measurement": "Mouse plasma clearance t1/2,beta", "setting": "[2]", "result": 85.7, "unit": "min"}, {"measurement": "C0", "setting": "[2]; read-out: Mouse plasma clearance C0", "result": 7, "unit": "µM"}, {"measurement": "Mouse plasma protein binding", "setting": "[3]", "result": "99.23% (+/− 0.11%)"}]}
